Entries after “also recorded” stand apart in the source; their conditions may differ. Each block holds one compound with its values, some of them ahead of it.
Tests used:
human TRPM3-3 = human TRPM3-3 (Homo sapiens, UniProt Q9HCF6); type: cell-based; details: 100 μmol/L Dic applied during sustained response; Nif 30 μmol/L
[1] = system: human TRPM3s (TRPM3_1325, TRPM3-3, TRPM3-9); test: Whole-cell patch clamp in HEK-TRPM3s cells; type: cell-based
human TRPM3-S = test: Whole-cell patch clamp, constitutive spontaneous currents in HEK-TRPM3-S cells; type: cell-based; details: 10 and 30 μmol/L Dic; absence of PregS
[2] = system: wild-type control HEK293 cells; test: Whole-cell patch clamp in wild-type control HEK293 cells; type: cell-based, human; details: 10 and 30 μmol/L Dic; cells without TRPM3s
Summary of the method: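 Untransfected HEK293 cells, whole-cell mode, 2.5–5 MΩ electrodes, 25 ± 1°C. Pipette (mmol/L): Cs-aspartate 110, CsCl 30, MgCl2 1, HEPES 10, EGTA 1, Na2ATP 2, pH 7.2. HEPES-buffered bath at pH 7.4 with 2.2 CaCl2. Ramps from −110 to +90 mV (400 msec) every 10 sec from −10 mV holding. Junction potential corrected, leak uncorrected. Test compound at 10 and 30 μmol/L.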

TRPM2 = TRPM2 (Homo sapiens, UniProt O94759); test: Ca2+ measurement in HEK293 cells transfected with TRPM2; type: cell-based
TRPM8 = test: Ca2+ measurement in HEK293 cells transfected with TRPM8; type: cell-based, human; details: 100 μmol/L Dic; Men 100 μmol/L
TRPV4 = TRPV4 (Homo sapiens, UniProt Q9HBA0); test: Ca2+ measurement in HEK293 cells transfected with TRPV4; type: cell-based
human TRPM3 isoforms = human TRPM3 isoforms (Homo sapiens, UniProt Q9HCF6); type: cell-based; details: concentration-dependent
human COX-1 / COX-2 = details: times potent for COX-1; ref Jett et al. 1999; cited from earlier work
TRPC6-like channel = details: 500 μmol/L; without affecting channel conductance; ref Ilatovskaya et al. 2011; cited from earlier work
TRPC5 = details: read-out: IC50 for TRPC5; ref Jiang et al. 2012; cited from earlier work
guinea pig ileum = details: ref Fujimoto et al. 2006; cited from earlier work
mouse = details: ref Tajino et al. 2007; cited from earlier work
mouse TRPM3α2 (mTRPM3α2) = details: read-out: IC50 against mTRPM3α2; ref Klose et al. 2011; cited from earlier work
[3] = target: endogenous TRPM3 in nIMR-32 cells (Homo sapiens, UniProt Q9HCF6); test: Ca2+ measurement in differentiated neuronal IMR-32; type: cell-based; details: 30 μmol/L; some nIMR-32 cells, not non-neuronal IMR-32 cells
Chain of endogenous TRPM3 in nIMR-32 cells (Q9HCF6 whole entry): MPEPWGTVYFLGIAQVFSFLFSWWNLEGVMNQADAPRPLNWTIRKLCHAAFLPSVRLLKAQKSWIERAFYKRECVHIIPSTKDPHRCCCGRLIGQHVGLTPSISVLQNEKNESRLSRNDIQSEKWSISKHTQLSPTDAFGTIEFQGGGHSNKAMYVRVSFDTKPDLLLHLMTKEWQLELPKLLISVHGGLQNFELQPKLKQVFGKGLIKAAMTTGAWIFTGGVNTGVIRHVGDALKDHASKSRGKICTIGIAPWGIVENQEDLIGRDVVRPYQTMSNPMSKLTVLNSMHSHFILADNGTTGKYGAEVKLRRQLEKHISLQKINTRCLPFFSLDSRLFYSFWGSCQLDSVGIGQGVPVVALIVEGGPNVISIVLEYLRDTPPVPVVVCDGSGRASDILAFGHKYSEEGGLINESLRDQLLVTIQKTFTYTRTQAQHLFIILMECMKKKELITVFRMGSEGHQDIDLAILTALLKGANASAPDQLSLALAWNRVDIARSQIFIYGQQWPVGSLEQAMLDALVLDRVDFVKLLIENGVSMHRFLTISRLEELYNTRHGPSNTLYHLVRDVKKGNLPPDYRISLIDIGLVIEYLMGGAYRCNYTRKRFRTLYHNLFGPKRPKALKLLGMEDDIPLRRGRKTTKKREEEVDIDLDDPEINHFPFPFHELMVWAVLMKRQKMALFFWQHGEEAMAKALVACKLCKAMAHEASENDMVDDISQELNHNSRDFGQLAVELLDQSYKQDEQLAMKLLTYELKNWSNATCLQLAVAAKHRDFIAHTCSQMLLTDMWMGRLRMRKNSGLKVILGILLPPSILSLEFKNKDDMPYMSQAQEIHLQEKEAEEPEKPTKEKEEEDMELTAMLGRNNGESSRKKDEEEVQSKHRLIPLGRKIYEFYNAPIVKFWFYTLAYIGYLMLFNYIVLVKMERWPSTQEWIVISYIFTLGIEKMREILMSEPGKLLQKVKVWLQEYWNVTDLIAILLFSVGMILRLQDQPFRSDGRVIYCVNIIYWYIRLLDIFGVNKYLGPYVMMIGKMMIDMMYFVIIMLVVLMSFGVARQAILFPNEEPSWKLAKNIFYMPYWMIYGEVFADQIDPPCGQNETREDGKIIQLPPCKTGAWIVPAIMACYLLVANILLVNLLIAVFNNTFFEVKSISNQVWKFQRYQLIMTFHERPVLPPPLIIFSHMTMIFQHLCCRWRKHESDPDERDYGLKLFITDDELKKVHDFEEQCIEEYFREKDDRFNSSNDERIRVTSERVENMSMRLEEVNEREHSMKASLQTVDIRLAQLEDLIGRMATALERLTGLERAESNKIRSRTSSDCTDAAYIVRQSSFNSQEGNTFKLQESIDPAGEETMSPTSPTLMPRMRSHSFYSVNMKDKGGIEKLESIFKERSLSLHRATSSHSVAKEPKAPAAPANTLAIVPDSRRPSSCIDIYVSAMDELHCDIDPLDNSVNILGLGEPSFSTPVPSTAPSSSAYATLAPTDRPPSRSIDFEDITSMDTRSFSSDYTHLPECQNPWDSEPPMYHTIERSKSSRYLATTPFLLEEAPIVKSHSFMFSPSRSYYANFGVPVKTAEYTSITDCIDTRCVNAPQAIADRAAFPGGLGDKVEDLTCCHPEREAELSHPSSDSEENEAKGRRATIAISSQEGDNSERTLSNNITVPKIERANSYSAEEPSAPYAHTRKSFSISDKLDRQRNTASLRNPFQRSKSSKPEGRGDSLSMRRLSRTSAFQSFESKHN

Chain of human TRPM3 isoforms (Q9HCF6 whole entry, canonical isoform): as the sequence (Q9HCF6 whole entry) above
Chain of TRPM2 (O94759 whole entry): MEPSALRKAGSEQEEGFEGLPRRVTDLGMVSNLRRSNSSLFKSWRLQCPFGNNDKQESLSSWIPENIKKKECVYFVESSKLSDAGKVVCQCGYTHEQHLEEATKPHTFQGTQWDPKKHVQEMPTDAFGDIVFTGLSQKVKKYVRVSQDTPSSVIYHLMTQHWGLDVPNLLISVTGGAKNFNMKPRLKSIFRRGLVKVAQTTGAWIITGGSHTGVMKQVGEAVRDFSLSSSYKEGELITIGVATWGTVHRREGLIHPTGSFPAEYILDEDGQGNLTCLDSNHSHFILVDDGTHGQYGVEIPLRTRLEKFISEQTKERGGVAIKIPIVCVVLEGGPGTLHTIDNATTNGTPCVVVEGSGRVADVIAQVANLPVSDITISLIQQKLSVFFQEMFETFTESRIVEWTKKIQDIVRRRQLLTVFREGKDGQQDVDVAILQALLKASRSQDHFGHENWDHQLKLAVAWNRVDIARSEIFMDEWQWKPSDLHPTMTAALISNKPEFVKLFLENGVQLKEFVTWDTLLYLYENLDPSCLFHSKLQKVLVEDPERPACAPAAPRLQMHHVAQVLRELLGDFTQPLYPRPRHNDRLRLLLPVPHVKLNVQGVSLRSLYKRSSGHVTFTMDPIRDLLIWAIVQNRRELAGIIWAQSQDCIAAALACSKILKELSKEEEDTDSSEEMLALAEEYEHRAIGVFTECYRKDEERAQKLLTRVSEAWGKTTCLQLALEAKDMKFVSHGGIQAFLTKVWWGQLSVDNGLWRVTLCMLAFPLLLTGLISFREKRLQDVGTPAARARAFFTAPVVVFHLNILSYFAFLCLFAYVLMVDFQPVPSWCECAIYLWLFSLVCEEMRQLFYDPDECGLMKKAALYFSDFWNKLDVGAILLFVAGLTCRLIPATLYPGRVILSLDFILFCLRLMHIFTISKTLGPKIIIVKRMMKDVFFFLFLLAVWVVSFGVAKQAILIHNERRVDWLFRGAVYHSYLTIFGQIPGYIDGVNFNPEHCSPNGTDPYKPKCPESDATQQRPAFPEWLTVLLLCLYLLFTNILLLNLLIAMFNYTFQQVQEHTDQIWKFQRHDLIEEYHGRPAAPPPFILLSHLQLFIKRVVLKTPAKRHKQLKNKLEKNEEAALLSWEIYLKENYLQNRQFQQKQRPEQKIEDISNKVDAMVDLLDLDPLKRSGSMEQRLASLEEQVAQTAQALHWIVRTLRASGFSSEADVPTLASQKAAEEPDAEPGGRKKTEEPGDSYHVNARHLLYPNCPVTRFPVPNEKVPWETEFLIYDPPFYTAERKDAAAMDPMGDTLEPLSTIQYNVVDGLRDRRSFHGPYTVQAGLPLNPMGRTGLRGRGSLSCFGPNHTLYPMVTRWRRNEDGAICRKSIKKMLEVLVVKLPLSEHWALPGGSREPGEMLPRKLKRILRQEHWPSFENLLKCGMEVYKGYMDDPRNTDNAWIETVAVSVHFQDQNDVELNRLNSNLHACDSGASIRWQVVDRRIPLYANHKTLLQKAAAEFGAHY
Chain of TRPV4 (Q9HBA0 whole entry, canonical isoform): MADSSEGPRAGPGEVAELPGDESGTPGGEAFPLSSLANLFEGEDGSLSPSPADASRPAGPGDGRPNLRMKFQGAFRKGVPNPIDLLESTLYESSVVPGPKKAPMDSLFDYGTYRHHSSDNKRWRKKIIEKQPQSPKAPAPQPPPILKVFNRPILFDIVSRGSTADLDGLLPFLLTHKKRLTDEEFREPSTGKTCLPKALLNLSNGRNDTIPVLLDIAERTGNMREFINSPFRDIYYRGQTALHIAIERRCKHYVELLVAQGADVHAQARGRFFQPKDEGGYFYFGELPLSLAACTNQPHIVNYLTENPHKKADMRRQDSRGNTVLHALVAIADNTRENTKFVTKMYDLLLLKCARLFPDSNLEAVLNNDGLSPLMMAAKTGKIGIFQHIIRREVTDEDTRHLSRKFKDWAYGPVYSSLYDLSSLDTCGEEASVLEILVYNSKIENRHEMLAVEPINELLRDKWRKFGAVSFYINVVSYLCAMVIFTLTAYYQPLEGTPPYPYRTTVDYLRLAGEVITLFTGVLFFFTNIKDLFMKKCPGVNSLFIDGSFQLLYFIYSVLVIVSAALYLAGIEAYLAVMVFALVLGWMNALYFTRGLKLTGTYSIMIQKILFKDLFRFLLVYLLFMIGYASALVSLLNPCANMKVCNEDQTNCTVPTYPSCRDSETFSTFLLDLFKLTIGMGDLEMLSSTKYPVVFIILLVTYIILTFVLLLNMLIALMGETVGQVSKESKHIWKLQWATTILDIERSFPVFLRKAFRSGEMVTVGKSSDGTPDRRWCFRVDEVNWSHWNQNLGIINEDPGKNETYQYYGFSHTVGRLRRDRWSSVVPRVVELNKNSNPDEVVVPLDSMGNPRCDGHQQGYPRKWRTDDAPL

Compound: O=C(O)Cc1ccccc1Nc1c(Cl)cccc1Cl [Dic, diclofenac]
Nif-evoked sustained Ca2+ response versus PregS response (human TRPM3-3): clearly resistant
reversibility of current inhibition after withdrawal ([1]; 10 and 30 μmol/L Dic, 30 μmol/L PregS): immediately reversed
effect on PregS-evoked inward and outward currents ([1]; 10 and 30 μmol/L Dic, 30 μmol/L PregS, whole-cell): inhibited
voltage dependence of inhibition ([1]; comparison between -80 mV and +80 mV): voltage‐independent
effect on constitutive spontaneously active TRPM3-S currents (human TRPM3-S): substantially inhibited; also recorded: significantly inhibited
effect on small basal currents evoked by ramp voltage commands [2]: did not affect
IC50 (TRPM2): > 100 µM
effect on H2O2-induced Ca2+ response (TRPM2; 100 μmol/L Dic, H2O2 1 mmol/L): failed to inhibit
effect on Men-induced Ca2+ response (TRPM8): failed to inhibit; also recorded: resistant
IC50 (TRPV4): > 100 µM
effect on GSK-induced Ca2+ response (TRPV4; 100 μmol/L Dic, GSK 3 nmol/L): failed to inhibit
effect on Nif-induced TRPM3-dependent Ca2+ responses (human TRPM3 isoforms; 30 μmol/L Nif): significantly inhibited
preference to inhibit COX-1 than COX-2 (human COX-1 / COX-2): 1.6 times
effect on TRPC6-like channel activity (TRPC6-like channel): decreased
IC50 (TRPC5): 170 µM
effect on capsaicin-induced ileum relaxation (guinea pig ileum): no effects
effect on Men-evoked hyperthermia (mouse): no effects

Compound: COc1ccc2c(c1)c(CC(=O)O)c(C)n2C(=O)c1ccc(Cl)cc1 [Ind, indomethacin]
preference to inhibit COX-1 than COX-2 (human COX-1 / COX-2): 25 times

Compound: Cc1cccc(Nc2ccccc2C(=O)O)c1C [mefenamic acid]
IC50 (mouse TRPM3α2 (mTRPM3α2)): 6.6 µM

More lines, now with the values ahead:

agonist effect on intracellular Ca2+ concentration (human TRPM3 isoforms): induced Ca^2+ response
Compound: COC(=O)C1=C(C)NC(C)=C(C(=O)OC)C1c1ccccc1[N+](=O)[O-] [Nif, nifedipine]

agonist Ca2+ response in nIMR-32 cells [3]: evoked a Ca^2+ response
agonist effect on intracellular Ca2+ concentration (human TRPM3 isoforms): induced elevation
Compound: pregnenolone sulfate [PregS]

From PMC4876142 (Pharmacology Research & Perspectives, 2016)
